Assay [1] can be described thus: Inhibition of rat brain Casein kinase II. Put shortly: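 Casein kinase II isolated from rat brain homogenate; 20 mM Tris-HCl pH 7.5, 5 mM NaF, casein substrate, 10 mM MgCl2, 30 μM [γ-32P]ATP, inhibitor in DMSO. Room temperature 10 min, stopped with ice-cold TCA plus BSA; precipitate filtered onto glass fiber and β-counted.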
Assay [2] can be described thus: Inhibition of rat brain Ca 2+/Calmodulin dependent kinase. Put shortly:
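Ca2+/calmodulin kinase isolated from rat brain homogenate; 50 mM Tris-HCl pH 7.5, 5 mM β-mercaptoethanol, 400 μM EGTA, 700 μM CaCl2, 10 mM MgCl2, 200 μg/mL histone type HA, 30 μM [γ-32P]ATP, inhibitor in DMSO. Room temperature 10 min, ice-cold TCA plus BSA stop, precipitate filtered and β-counted.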

Assay [3] has as its target T1, Protein kinase C beta type (Homo sapiens, UniProt P05771). Kind of assay: Evaluated against recombinant human Protein kinase C beta 1. Put shortly: (§1)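 Recombinant human PKC isozymes expressed in SF9 cells via baculovirus, partly purified (50–90%). 32P transfer from 30 μM [32P]ATP to 200 μg/mL histone IIIS in 20 mM Hepes pH 7.5, 10 mM MgCl2, EGTA, CaCl2, phosphatidylserine, and diacylglycerol at the isozyme-dependent level giving half-maximal activation. 10 min at 30 °C, TCA stop, filter counting. No-lipid background subtracted.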

For assay [4], the target named is T1, Protein kinase C beta type. Description: Evaluated against recombinant human Protein kinase C beta 2. Put shortly: as §1
For assay [5], the target named is Protein kinase C gamma type (Homo sapiens, UniProt P05129). Kind of assay: Evaluated against recombinant human Protein kinase C gamma. Put shortly: as §1
Assay [6] has as its target Protein kinase C delta type (Homo sapiens, UniProt Q05655). Kind of assay: Evaluated against recombinant human Protein kinase C delta. Put shortly:
as §1

In assay [7] the target is Protein kinase C alpha type (Homo sapiens, UniProt P17252). Kind of assay: Evaluated against recombinant human Protein kinase C alpha. Put shortly:
as §1

Assay [8] addresses T2, Protein kinase C epsilon type (Homo sapiens, UniProt Q02156).
T2 sequence (Q02156 whole entry): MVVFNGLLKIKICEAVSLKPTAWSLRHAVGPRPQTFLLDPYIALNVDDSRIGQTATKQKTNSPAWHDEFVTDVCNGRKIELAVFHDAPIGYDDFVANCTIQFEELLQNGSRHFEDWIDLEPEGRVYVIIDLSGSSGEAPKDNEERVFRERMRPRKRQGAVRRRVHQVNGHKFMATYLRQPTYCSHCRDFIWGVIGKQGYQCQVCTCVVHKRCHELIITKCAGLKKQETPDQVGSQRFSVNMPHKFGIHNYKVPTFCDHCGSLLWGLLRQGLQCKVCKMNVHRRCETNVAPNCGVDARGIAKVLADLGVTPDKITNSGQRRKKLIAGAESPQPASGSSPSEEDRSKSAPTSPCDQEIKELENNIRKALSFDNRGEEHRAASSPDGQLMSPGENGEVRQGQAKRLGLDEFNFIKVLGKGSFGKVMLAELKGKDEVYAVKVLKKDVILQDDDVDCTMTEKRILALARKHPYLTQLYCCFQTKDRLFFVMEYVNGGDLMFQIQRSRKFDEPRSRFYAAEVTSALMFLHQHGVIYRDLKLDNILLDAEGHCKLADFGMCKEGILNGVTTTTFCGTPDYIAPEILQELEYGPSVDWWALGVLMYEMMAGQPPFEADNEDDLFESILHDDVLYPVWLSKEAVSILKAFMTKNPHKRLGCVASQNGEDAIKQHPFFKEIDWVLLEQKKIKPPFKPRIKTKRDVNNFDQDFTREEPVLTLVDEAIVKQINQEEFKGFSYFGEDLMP
Kind of assay: Evaluated against recombinant human Protein kinase C epsilon. Put shortly: as §1

The target in assay [9] is T3, Protein kinase C eta type (Homo sapiens, UniProt P24723). Description: Evaluated against recombinant human Protein kinase C eta. Put shortly:
as §1

The target in assay [10] is Proto-oncogene tyrosine-protein kinase Src (Homo sapiens, UniProt P12931). Description: Inhibition of src Protein Tyrosine Kinase. Put shortly:
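p60src tyrosine kinase with Raytide peptide substrate, run by the supplier's protocol except that Triton X-100 replaced Brij 35.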

A short description of assay [11]: Evaluated against bovine heart Protein Kinase A (PKA).
The target of assay [12] is T3, Protein kinase C eta type. Kind of assay: Inhibition of recombinant human Protein kinase C eta. Put shortly: as §1
Assay [13] deals with neutrophil superoxide release (Homo sapiens). Kind of assay: Inhibition of neutrophil superoxide release.

Molecules are shown by their SMILES. Bounds are passed on as bounds.

Protein kinase C delta type, sequence (Q05655 whole entry): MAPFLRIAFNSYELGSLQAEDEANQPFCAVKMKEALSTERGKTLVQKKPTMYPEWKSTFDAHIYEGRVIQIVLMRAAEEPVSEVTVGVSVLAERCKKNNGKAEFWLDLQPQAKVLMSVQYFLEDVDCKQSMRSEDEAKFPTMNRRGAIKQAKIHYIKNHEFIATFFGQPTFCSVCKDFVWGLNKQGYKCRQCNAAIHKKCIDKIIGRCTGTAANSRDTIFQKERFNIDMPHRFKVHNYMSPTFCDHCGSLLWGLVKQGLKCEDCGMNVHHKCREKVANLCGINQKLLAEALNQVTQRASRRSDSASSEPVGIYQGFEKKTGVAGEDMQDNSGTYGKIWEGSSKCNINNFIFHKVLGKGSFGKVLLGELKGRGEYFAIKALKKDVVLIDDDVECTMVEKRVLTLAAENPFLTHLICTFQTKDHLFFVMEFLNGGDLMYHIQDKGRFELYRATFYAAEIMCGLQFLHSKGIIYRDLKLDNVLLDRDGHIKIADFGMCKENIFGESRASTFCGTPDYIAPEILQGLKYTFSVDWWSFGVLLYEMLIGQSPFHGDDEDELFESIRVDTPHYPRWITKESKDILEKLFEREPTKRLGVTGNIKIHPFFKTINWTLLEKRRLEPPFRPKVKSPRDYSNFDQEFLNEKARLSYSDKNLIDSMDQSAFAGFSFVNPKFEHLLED
T1 sequence (P05771 whole entry): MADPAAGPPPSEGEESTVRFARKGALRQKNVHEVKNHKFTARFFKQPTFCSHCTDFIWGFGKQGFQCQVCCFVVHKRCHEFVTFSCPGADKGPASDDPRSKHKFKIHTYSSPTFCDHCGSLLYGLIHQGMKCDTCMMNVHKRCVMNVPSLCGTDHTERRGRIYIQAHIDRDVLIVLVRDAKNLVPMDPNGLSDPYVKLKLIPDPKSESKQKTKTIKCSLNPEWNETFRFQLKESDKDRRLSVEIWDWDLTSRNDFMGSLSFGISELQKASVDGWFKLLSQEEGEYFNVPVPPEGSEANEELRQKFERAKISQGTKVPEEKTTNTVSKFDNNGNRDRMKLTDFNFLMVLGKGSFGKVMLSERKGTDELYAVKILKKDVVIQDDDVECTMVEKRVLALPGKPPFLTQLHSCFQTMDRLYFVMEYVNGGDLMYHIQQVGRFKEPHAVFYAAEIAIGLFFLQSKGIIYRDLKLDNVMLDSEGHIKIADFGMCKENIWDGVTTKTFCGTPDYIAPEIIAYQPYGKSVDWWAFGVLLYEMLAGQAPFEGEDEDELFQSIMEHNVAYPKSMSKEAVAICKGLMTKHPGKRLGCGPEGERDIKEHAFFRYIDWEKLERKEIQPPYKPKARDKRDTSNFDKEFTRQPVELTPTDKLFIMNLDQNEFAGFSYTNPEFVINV
T3 sequence (P24723 whole entry): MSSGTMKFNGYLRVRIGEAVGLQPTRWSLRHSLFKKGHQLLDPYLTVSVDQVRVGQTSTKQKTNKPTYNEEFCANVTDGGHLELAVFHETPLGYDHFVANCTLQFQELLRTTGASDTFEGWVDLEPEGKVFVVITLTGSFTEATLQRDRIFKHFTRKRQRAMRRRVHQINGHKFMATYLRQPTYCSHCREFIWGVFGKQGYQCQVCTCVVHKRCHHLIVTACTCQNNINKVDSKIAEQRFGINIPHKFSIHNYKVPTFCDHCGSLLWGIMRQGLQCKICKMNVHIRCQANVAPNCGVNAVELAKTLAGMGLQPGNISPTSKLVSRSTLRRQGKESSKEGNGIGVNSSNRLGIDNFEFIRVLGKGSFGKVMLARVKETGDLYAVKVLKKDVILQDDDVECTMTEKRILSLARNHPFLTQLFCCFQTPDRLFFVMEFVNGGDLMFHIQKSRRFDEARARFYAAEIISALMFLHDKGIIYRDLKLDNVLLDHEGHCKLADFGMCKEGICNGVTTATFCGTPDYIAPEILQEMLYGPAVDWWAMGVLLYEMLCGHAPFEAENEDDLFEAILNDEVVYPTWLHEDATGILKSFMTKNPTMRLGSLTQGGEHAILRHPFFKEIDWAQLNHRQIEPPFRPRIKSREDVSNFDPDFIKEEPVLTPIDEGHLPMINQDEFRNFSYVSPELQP
Proto-oncogene tyrosine-protein kinase Src, sequence (P12931 2-536 limits assumed): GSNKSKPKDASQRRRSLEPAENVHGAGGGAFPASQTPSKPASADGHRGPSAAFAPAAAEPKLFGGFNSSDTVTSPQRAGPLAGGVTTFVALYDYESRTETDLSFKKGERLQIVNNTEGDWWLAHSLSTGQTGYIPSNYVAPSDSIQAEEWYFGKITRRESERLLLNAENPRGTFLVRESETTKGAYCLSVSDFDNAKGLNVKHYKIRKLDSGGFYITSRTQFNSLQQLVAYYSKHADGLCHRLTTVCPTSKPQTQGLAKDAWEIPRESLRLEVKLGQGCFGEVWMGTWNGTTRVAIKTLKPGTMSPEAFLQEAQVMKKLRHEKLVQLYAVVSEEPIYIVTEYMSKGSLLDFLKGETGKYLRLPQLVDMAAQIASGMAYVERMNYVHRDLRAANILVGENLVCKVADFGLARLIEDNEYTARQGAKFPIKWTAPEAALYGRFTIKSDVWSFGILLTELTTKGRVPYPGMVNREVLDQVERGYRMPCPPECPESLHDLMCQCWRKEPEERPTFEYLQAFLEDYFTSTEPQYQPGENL

Consider `O=C(OCC(Cc1ccc(O)cc1)NS(=O)(=O)c1ccccc1)c1cc(O)c(C(=O)c2c(O)cccc2C(=O)O)c(O)c1` (configuration not stated), for which the concentration for half-maximal inhibition (IC50) in assay [1] is greater than 50000 nM; in assay [2] it was 32000 nM; in assay [3], 220 nM; in assay [4] it was 30 nM; in assay [5], 220 nM; in assay [6], 40 nM. For the same molecule, the IC50 in [7] is 110 nM; in assay [8], 320 nM; in assay [9] it was 20 nM; in [10], greater than 12500 nM; in assay [11], greater than 50000 nM.
On to `O=C(N[C@@H]1CNCCC[C@H]1OC(=O)c1cc(O)c(C(=O)c2c(O)cccc2C(=O)O)c(O)c1)c1ccc(O)cc1` [BALANOL], for which the IC50 in [2] was 30 nM; in [6], 20 nM; in [10], greater than 10000 nM; in [11], 40 nM.
Turning to `O=C(OCC(NS(=O)(=O)c1ccccc1)c1ccc(O)cc1)c1cc(O)c(C(=O)c2c(O)cccc2C(=O)O)c(O)c1` (configuration not stated), the IC50 in [3] was 11000 nM; in [4] it was 2800 nM; in assay [5], 4800 nM; in [6], 1900 nM; in assay [7], greater than 50000 nM; in assay [8], greater than 50000 nM. The results for the concentration for half-maximal inhibition (IC50) in [12] and in assay [11] were 3300 nM and greater than 50000 nM, respectively.
Consider `COC(=O)c1cccc(O)c1C(=O)c1c(O)cc(C(=O)OC[C@@H](Cc2ccc(O)cc2)NS(=O)(=O)c2ccccc2)cc1O`, for which the half-maximal inhibitory concentration (IC50) came to 2200 nM in assay [3]; 340 nM in [4]; 4500 nM in assay [5]; 360 nM in assay [6]; 18000 nM in [7]; 38000 nM in assay [8]. The concentration for half-maximal inhibition (IC50) in [9] was less than 50 nM; in assay [13], 930 nM; in assay [11] it was greater than 50000 nM.
Consider `CC(CCc1ccc(O)cc1)OC(=O)c1cc(O)c(C(=O)c2c(O)cccc2C(=O)O)c(O)c1` (configuration not stated), for which the IC50 in [1] was greater than 50000 nM; in assay [2], greater than 50000 nM; in assay [3] it was 40 nM; in assay [4], 30 nM; in [5], 250 nM; in [6], 30 nM. For the same molecule, the IC50 in [7] is 410 nM; in assay [8], 280 nM; in [9], 20 nM; in [11] it was greater than 50000 nM.

Broadly, the IC50 is the concentration that gives 50% inhibition.

These data come from ChEMBL document CHEMBL1129461 (J Med Chem, 1996).
